Data as given in ChEMBL document CHEMBL4007393 (J Med Chem, 2017).
In brackets after ≈: the same amount, converted by molar mass.

Key:
[1] = Kinetic solubility of the compound in water after 30 mins by nephelometric analysis; assay type: physicochemical; details: read-out: Kinetic_solubility
Method in brief: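 DMSO stock diluted into water to 1% final DMSO and left at ambient temperature for 30 min. Solubility range read by nephelometry.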

[2] = Cmax in FVB mouse at 30 mg/kg, administered through oral gavage as single dose by LC-MS analysis; assay type: ADME, organism-based; parameters: dose 30 mg/kg, route oral; details: in vivo
Method in brief: (§1)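 Non-infected mice given one oral gavage dose of 30 mg/kg as an aqueous suspension. Terminal cardiac blood taken under isoflurane, centrifuged at 4 °C, plasma stored at -20 °C. Plasma proteins precipitated with acetonitrile (2:1 or 3:1), supernatant run by LC/MS with diazepam internal standard against a blank mouse plasma calibration curve. PK parameters calculated noncompartmentally.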

[3] = Plasma concentration in FVB mouse at 30 mg/kg, administered through oral gavage as single dose measured after 48 hrs post dose by LC-MS analysis; assay type: ADME, organism-based; method in brief: as §1
[4] = AUC (0 to infinity) in FVB mouse at 30 mg/kg, administered through oral gavage as single dose by LC-MS analysis; assay type: ADME, organism-based; parameters: dose 30 mg/kg, time infinity, route oral; details: in vivo; method in brief: as §1
[5] = tested on: Rattus norvegicus; assay: Drug accumulation in rat at 100 to 300 mg/kg, po administered every third day for 5 doses measured after 2 weeks relative to control; assay type: ADME, organism-based; details: in vivo, 336 h
Method in brief: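 Male rats were given oral gavage doses of 100 or 300 mg/kg every third day for five doses, alongside a vehicle group. The vehicle was the same formulation used for the mouse efficacy studies. Plasma concentrations were followed over the dosing period to assess accumulation, together with general condition, body weight, biochemistry and histopathology.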

[6] = Plasma concentration in rat at 300 mg/kg, po administered every third day for 5 doses measured after 2 weeks; assay type: ADME, organism-based
Method in brief: (§2)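 Male rats dosed by oral gavage at 100 or 300 mg/kg every third day for 5 doses, in the same vehicle as the mouse efficacy and exposure studies; vehicle controls included. Endpoints: general condition, body weight, clinical biochemistry, histopathology, mortality and plasma concentrations.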

[7] = Plasma concentration in rat at 100 mg/kg, po administered every third day for 5 doses measured after 2 weeks; assay type: ADME, organism-based; method in brief: as §2

Compound	solubility kinetic at 0.5 h [1] [µg/mL]	Cmax [2] [nM]	concentration at 48 h [3] [nM]	AUC(0-inf) [4] [µM·h]	fold change (FC) [5]	concentration at 336 h [6] [ng/mL]	concentration at 336 h [7] [ng/mL]
NC1CCN(S(=O)(=O)c2ccc([C@H]3CC[C@]4(CC3)OOC3(O4)C4CC5CC(C4)CC3C5)cc2)CC1 (stereo partly drawn)	12.5 to 25 (≈ 24.9 to 49.7 µM)						
c1cc([C@H]2CC[C@]3(CC2)OOC2(O3)C3CC4CC(C3)CC2C4)ccc1OCCN1CCCOCC1 (stereo partly drawn)	3.1 to 6.3 (≈ 6.41 to 13 µM)	2610	13.2	16.8			
CC(C)(N)CCOc1ccc([C@H]2CC[C@]3(CC2)OOC2(O3)C3CC4CC(C3)CC2C4)cc1 (stereo partly drawn)	50 to 100 (≈ 113 to 226 µM)	1050	89.2	27.8	1 to 4		
[O-][S+]1CCN(CCCOc2ccc([C@H]3CC[C@]4(CC3)OOC3(O4)C4CC5CC(C4)CC3C5)cc2)CC1 (stereo partly drawn)	< 1.6					1000 to 2000	
CS(=O)(=O)N1CCN(CCCOc2ccc([C@H]3CC[C@]4(CC3)OOC3(O4)C4CC5CC(C4)CC3C5)cc2)CC1 (stereo partly drawn)	< 1.6						
NCCOc1ccc([C@H]2CC[C@]3(CC2)OOC2(O3)C3CC4CC(C3)CC2C4)cc1 (stereo partly drawn)	> 100	287	4.73	3.42	1 to 4		
c1cc([C@H]2CC[C@]3(CC2)OOC2(O3)C3CC4CC(C3)CC2C4)ccc1OCCOC1CCNCC1 (stereo partly drawn)	50 to 100 (≈ 103 to 207 µM)	633	97.6	19			
c1cc([C@H]2CC[C@]3(CC2)OOC2(O3)C3CC4CC(C3)CC2C4)ccc1OCCC1CCNCC1 (stereo partly drawn)	> 100	1190	192	34.1			
c1cc([C@H]2CC[C@]3(CC2)OOC2(O3)C3CC4CC(C3)CC2C4)ccc1OC1CCNCC1 (stereo partly drawn)	> 100	810	49.4	16.4			
O=C(c1ccc([C@H]2CC[C@]3(CC2)OOC2(O3)C3CC4CC(C3)CC2C4)cc1)N1CCNCC1 (stereo partly drawn)	> 100						
c1cc([C@H]2CC[C@]3(CC2)OOC2(O3)C3CC4CC(C3)CC2C4)ccc1OCCN1CC2(COC2)C1 (stereo partly drawn)	50 to 100 (≈ 104 to 208 µM)						
c1cc([C@H]2CC[C@]3(CC2)OOC2(O3)C3CC4CC(C3)CC2C4)ccc1OCCN1CCNCC1 (stereo partly drawn)	> 100	752	23.9	16.8			
NCCCCOc1ccc([C@H]2CC[C@]3(CC2)OOC2(O3)C3CC4CC(C3)CC2C4)cc1 (stereo partly drawn)	50 to 100 (≈ 117 to 234 µM)	370	23.4	11			
FC1(F)C2CC3CC1CC(C2)C31OO[C@]2(CC[C@@H](c3ccc(OCCN4CCOCC4)cc3)CC2)O1 (stereo partly drawn)	1.6 to 3.1 (≈ 3.16 to 6.13 µM)						
CC(C)(O)CNCCCOc1ccc([C@H]2CC[C@]3(CC2)OOC2(O3)C3CC4CC(C3)CC2C4)cc1 (stereo partly drawn)	> 100	1210	36	22.8		> 1900	
c1cc([C@H]2CC[C@]3(CC2)OOC2(O3)C3CC4CC(C3)CC2C4)ccc1OCC1CCNCC1 (stereo partly drawn)	12.5 to 25 (≈ 27.6 to 55.1 µM)	465	17.9	8.9			
N[C@H]1CC[C@@H](Oc2ccc([C@H]3CC[C@]4(CC3)OOC3(O4)C4CC5CC(C4)CC3C5)cc2)CC1 (stereo partly drawn)	25 to 50 (≈ 55.1 to 110 µM)	1170	145	29.5	1 to 4		
c1cc([C@H]2CC[C@]3(CC2)OOC2(O3)C3CC4CC(C3)CC2C4)ccc1OCCN1CCC1 (stereo partly drawn)	> 100						
c1ccc([C@H]2CC[C@]3(CC2)OOC2(O3)C3CC4CC(C3)CC2C4)c(OCCN2CCOCC2)c1 (stereo partly drawn)	3.1 to 6.3 (≈ 6.6 to 13.4 µM)						
CC(C)(N)CNC(=O)C[C@H]1CC[C@]2(CC1)OOC1(O2)C2CC3CC(C2)CC1C3 (stereo partly drawn)	> 100	776	< 1	2.61			
c1cc([C@H]2CC[C@]3(CC2)OOC2(O3)C3CC4CC(C3)CC2C4)ccc1CN1CCOCC1 (stereo partly drawn)	1.6 to 3.1 (≈ 3.64 to 7.05 µM)						
c1cc([C@H]2CC[C@]3(CC2)OOC2(O3)C3CC4CC(C3)CC2C4)ccc1OCCCN1CCOCC1 (stereo partly drawn)	1.6 to 3.1 (≈ 3.31 to 6.41 µM)						
c1cc([C@H]2CC[C@]3(CC2)OOC2(O3)C3CC4CC(C3)CC2C4)ccc1OCCN1CCCCC1 (stereo partly drawn)	6.3 to 12.5 (≈ 13.5 to 26.7 µM)						
O[C@H]1CC[C@H](NCCCOc2ccc([C@H]3CC[C@]4(CC3)OOC3(O4)C4CC5CC(C4)CC3C5)cc2)CC1 (stereo partly drawn)	> 100	721	26.5	12.8			
NCCCOc1ccc([C@H]2CC[C@]3(CC2)OOC2(O3)C3CC4CC(C3)CC2C4)cc1 (stereo partly drawn)					1 to 4		
CC(C)(CN)Oc1ccc([C@H]2CC[C@]3(CC2)OOC2(O3)C3CC4CC(C3)CC2C4)cc1 (stereo partly drawn)	> 100	529	7.97	11.3			
CC(C)(O)CN1CCC(Oc2ccc([C@H]3CC[C@]4(CC3)OOC3(O4)C4CC5CC(C4)CC3C5)cc2)CC1 (stereo partly drawn)	1.6 to 3.1 (≈ 3.13 to 6.06 µM)	1810	22.7	27.7		1000 to 2000	
c1cc([C@H]2CC[C@]3(CC2)OO[C@]2(O3)C3CC4CC(C3)CC2C4)ccc1OCCN1CCOCC1 [ARTEFENOMEL]	< 1.6	3800	132	38.7		6300	4600
CC1(C)CC(O)(COc2ccc([C@H]3CC[C@]4(CC3)OOC3(O4)C4CC5CC(C4)CC3C5)cc2)CC(C)(C)N1 (stereo partly drawn)	> 100	1000	122	32.9			
